The structures appear in SMILES notation.

Maximal efficacy and EC50 data for 29 compounds are collected here from ChEMBL document CHEMBL1145214, “Synthesis, structure-activity relationships at the GABA(A) receptor in rat brain, and differential electrophysiological profile at the recombinant human GABA(A) receptor of a series of substituted 1,2-diphenylimidazoles” (J Med Chem, 2005).

Experiment [1] deals with GABA A receptor alpha-2/beta-2/gamma-2 (Homo sapiens) (UniProt P47870+P18507+P47869). Briefly: Maximal efficacy for GABA-evoked chloride currents mediated by human Gamma-aminobutyric acid GABA-A receptor alpha2-beta2-gamma2L expressed in Xenopus oocytes. Format: cell-based. The note with it: Oocyte. The gist of the method:
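Human α2β2γ2L cDNAs, 1.5 ng total in 30 nL at a 1:1:1 ratio, injected into the animal pole of oocytes. Oocytes held at 15 °C in supplemented modified Barth's solution, pH 7.5. Compounds were applied for 60 s together with GABA at EC10 (10% of the 10 mM GABA maximum), final DMSO ≤0.1%. Readout was % potentiation of Cl- current from concentration-response curves.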

The target of experiment [2] is T1, GABA A receptor alpha-2/beta-2/gamma-2 (Homo sapiens, UniProt P18507+P47869+P47870).
T1 sequence (P47870 whole entry): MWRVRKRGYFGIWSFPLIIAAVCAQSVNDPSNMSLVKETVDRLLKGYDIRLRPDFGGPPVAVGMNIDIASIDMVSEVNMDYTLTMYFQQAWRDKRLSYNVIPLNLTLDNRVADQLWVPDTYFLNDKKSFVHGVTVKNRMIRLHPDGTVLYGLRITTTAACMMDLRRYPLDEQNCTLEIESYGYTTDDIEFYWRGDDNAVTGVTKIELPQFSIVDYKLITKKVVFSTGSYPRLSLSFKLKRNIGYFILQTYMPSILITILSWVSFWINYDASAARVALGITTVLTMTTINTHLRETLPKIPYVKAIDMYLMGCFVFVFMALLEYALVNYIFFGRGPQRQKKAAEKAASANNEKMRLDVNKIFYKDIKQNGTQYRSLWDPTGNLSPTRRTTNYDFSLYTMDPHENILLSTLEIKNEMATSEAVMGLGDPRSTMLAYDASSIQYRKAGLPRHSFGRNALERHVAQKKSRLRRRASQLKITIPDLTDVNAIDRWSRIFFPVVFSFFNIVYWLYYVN
T1 sequence (P18507 whole entry): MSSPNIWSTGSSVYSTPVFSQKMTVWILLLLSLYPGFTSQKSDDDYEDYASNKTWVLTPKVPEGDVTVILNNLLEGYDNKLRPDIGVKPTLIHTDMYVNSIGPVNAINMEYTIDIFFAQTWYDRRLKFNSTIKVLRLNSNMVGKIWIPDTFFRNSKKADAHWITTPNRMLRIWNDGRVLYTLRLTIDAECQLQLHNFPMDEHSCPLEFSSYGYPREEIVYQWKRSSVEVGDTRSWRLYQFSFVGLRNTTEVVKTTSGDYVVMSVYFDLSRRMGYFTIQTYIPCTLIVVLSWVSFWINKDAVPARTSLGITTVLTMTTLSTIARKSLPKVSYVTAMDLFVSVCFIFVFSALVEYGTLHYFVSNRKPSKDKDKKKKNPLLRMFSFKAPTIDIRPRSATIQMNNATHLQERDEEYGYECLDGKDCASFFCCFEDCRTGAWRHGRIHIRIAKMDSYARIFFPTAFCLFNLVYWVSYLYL
T1 sequence (P47869 whole entry): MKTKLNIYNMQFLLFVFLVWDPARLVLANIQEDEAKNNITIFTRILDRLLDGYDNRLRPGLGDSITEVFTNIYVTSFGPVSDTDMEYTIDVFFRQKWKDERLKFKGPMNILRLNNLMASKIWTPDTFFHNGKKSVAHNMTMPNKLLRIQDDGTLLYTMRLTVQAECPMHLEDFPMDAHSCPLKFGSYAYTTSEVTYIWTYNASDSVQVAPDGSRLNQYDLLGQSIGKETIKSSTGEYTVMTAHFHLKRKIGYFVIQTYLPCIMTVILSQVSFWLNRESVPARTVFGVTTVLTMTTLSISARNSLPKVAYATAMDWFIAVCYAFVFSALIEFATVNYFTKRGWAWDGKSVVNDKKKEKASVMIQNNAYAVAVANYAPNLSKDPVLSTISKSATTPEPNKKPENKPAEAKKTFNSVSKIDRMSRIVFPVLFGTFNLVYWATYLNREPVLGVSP
In words: Effective concentration against GABA-evoked chloride currents mediated by human Gamma-aminobutyric acid GABA-A receptor alpha2-beta2-gamma2L expressed in Xenopus oocytes. Type of experiment: cell-based, Oocyte. The gist of the method:
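Human α2β2γ2L cDNAs, 1.5 ng total in 30 nL at a 1:1:1 ratio, injected into the animal pole of oocytes. Oocytes held at 15 °C in supplemented modified Barth's solution, pH 7.5. Readout was % potentiation of Cl- current from concentration-response curves.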

A short description of experiment [3]: Effective concentration required for reversible loss of righting reflex in Xenopus laevis tadpoles. Format: functional, Tadpole.

`CCOC(=O)c1cn(-c2ccccc2)c(-c2ccc(Cl)cc2)n1`: the Maximal efficacy in experiment [1] was 458%. In experiment [2], this compound registered an EC50 of 4200 nM. For `CCOC(=O)c1cn(-c2ccc(Cl)cc2Cl)c(-c2ccccc2)n1`, in that order: 508% and 1800 nM.

Consider `Cc1cn(-c2ccccc2)c(-c2ccccc2)n1`, for which the Maximal efficacy in experiment [1] is -25%. Turning to `CCOC(=O)c1cn(-c2ccc(Cl)cc2Cl)c(-c2ccc(C)cc2)n1`, in experiment [1], the Maximal efficacy worked out at 568%. The same compound showed an EC50 in experiment [2] of 1000 nM. `CCOC(=O)c1cn(-c2ccc(Cl)cc2Cl)c(-c2ccc(OC)cc2)n1`: in experiment [1], the Maximal efficacy was 362%. Also, in experiment [2], the response was half-maximal at 1900 nM (EC50).

Take `CCCC(C)C1(CC)C(=O)NC(=O)NC1=O` (stereo unspecified) [PENTOBARBITAL]: the Maximal efficacy in experiment [1] stood at 214%. The EC50 in experiment [2] amounted to 50000 nM. For `O=C(OCCN1CCCCC1)c1cn(-c2ccc(Cl)cc2Cl)c(-c2ccc(Br)cc2)n1`, the Maximal efficacy in experiment [1] was -14%. In the case of `CCCOC(=O)c1cn(-c2ccc(Cl)cc2Cl)c(-c2ccc(Br)cc2)n1`, the Maximal efficacy in experiment [1] came out at 537%. The compound also had an EC50 in experiment [2] of 1700 nM. Take `CCOC(=O)c1cn(-c2ccc(Cl)cc2Cl)c(-c2ccc(Br)cc2)n1`: the Maximal efficacy in experiment [1] was determined as 388%. Besides, the EC50 in experiment [2] was found to be 190 nM. Regarding `CCOC(=O)c1cn(-c2ccccc2)c(-c2ccc(OC)cc2)n1`, in experiment [1], the Maximal efficacy was 369%. Further, in experiment [2], a half-maximal response (EC50) required 9100 nM.

As to `CCOC(=O)c1cn(-c2ccc(F)cc2)c(-c2ccc(F)cc2)n1`, the Maximal efficacy in experiment [1] turned out to be 569%. In experiment [2], this compound registered an EC50 of 3100 nM.

As to `CCOC(=O)c1cn(-c2ccc(Cl)c(Cl)c2)c(-c2ccc(Cl)cc2)n1`, the Maximal efficacy in experiment [1] was 521%. For the same compound, the EC50 in experiment [2] came to 2300 nM. Turning to `CCOC(=O)c1cn(-c2ccc(Cl)cc2Cl)c(-c2ccc(Cl)cc2)n1`, the EC50 in experiment [3] stood at 1200 nM; in experiment [2], 600 nM. Also, the Maximal efficacy in experiment [1] turned out to be 390%. For the compound `CCOC(=O)c1cncn1[C@H](C)c1ccccc1` [ETOMIDATE], in experiment [3], the EC50 was found to be 2300 nM. Further, in experiment [1], the Maximal efficacy was 501%.

Take `COC(=O)c1cn(-c2ccc(Cl)cc2Cl)c(-c2ccc(Br)cc2)n1`: the Maximal efficacy in experiment [1] is 258%. In experiment [2], this compound registered an EC50 of 3400 nM.

With `O=C(O)c1cn(-c2ccc(Cl)cc2Cl)c(-c2ccc(Cl)cc2)n1`, the Maximal efficacy in experiment [1] worked out at 256%. In experiment [2], the EC50 turned out to be 8700 nM. For `CCOC(=O)c1cn(-c2ccc(Cl)cc2Cl)c(-c2ccc(I)cc2)n1`, in that order: 180% and 450 nM. Taken in the same sequence, the figures for `CCOC(=O)c1cn(-c2ccc(Cl)cc2Cl)c(-c2ccc(NC(C)=O)cc2)n1` were 209% and 19000 nM. As to `CCN(CC)C(=O)c1cn(-c2ccc(Cl)cc2Cl)c(-c2ccc(Cl)cc2)n1`, the Maximal efficacy in experiment [1] is 32.4%. In experiment [2], the EC50 is 4400 nM. On to `CCOC(=O)c1cn(-c2ccc(Cl)cc2)c(-c2ccc(Cl)cc2)n1`, for which the Maximal efficacy in experiment [1] turned out to be 302%. In experiment [2], this compound gave an EC50 of 1500 nM. For `CCOC(=O)c1cn(-c2ccc(Cl)cc2Cl)c(-c2ccc(N)cc2)n1`, in that order: 406% and 4300 nM. As to `CC(=O)[C@H]1CC[C@H]2[C@@H]3CC[C@H]4C[C@H](O)CC[C@]4(C)[C@H]3C(=O)C[C@]12C`, the Maximal efficacy in experiment [1] stood at 322%. `CCOC(=O)c1cn(-c2ccccc2)c(-c2ccccc2)n1`: the Maximal efficacy in experiment [1] amounted to 638%. For the same compound, the EC50 in experiment [2] came to 6400 nM. With `CC(C)c1cccc(C(C)C)c1O` [PROPOFOL], the EC50 turned out to be 1900 nM in experiment [3] and 11200 nM in experiment [2]. Besides, in experiment [1], the Maximal efficacy turned out to be 461%. Turning to `CCOC(=O)c1cn(-c2ccccc2)c(-c2ccc(C)cc2)n1`, the Maximal efficacy in experiment [1] came out at 625%. In experiment [2], this compound registered an EC50 of 4100 nM. For `CN1CCN(C(=O)c2cn(-c3ccc(Cl)cc3Cl)c(-c3ccc(Cl)cc3)n2)CC1`, in that order: 58.2% and 1300 nM. For `CCOC(=O)c1cn(-c2ccc(Cl)cc2Cl)c(-c2ccc([N+](=O)[O-])cc2)n1`, in that order: 413% and 2400 nM.

With `c1ccc(-c2nccn2-c2ccccc2)cc1`, in experiment [1], the Maximal efficacy was -5.3%. Turning to `CCOC(=O)c1cn(-c2cccc(Cl)c2)c(-c2ccccc2)n1`, the Maximal efficacy in experiment [1] is 350%. For the same compound, the EC50 in experiment [2] is 3000 nM.

What is called EC50 is the concentration that produces a half-maximal response. A higher EC50 goes with lower potency in that assay.
